Values after ≈ are worked out from the molar mass of the structure shown. Each block holds one compound with its values, some of them ahead of it. Active and inactive are the calls of the source. No cut-off for these calls is given here.
Key:
[1] = Drug metabolism in Sprague-Dawley rat liver S9 fraction assessed as 1-(2-(1-morpholinopropan-2-ylamino)benzo[d]thiazol-6-yl)-8-(pyridin-4-yl)-1H-imidazo[4,5-c][1,7]naphthyridin-4(5H)-one metabolite formation in presence of aldehyde oxidase inhibitor raloxifene at 10 uM; assay type: ADME, subcellular; conditions: s9, 10 µM
Method in brief: (§1)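 M1 formation was measured in liver S9 incubations with no NADPH added, in the presence of the aldehyde oxidase inhibitor raloxifene. The rat S9 fraction received 10 μM raloxifene. The human S9 fraction was tested at two raloxifene concentrations.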

[2] = Drug metabolism in human liver S9 fraction assessed as 1-(2-(1-morpholinopropan-2-ylamino)benzo[d]thiazol-6-yl)-8-(pyridin-4-yl)-1H-imidazo[4,5-c][1,7]naphthyridin-4(5H)-one metabolite formation in presence of aldehyde oxidase inhibitor raloxifene; assay type: ADME, subcellular; method in brief: as §1
[3] = target: T1, Mitogen-activated protein kinase kinase kinase 8 (Homo sapiens, UniProt P41279); test: Inhibition of human COT (66 to 395 residues) expressed in Sf21 cells using 5-Fluo-Ahx-AGAGSGQLIDSNleANSFVGTR-NH2 as substrate after 60 mins by caliper microfluidic mobility shift assay
T1 sequence (P41279 whole entry, the tested form may be a part): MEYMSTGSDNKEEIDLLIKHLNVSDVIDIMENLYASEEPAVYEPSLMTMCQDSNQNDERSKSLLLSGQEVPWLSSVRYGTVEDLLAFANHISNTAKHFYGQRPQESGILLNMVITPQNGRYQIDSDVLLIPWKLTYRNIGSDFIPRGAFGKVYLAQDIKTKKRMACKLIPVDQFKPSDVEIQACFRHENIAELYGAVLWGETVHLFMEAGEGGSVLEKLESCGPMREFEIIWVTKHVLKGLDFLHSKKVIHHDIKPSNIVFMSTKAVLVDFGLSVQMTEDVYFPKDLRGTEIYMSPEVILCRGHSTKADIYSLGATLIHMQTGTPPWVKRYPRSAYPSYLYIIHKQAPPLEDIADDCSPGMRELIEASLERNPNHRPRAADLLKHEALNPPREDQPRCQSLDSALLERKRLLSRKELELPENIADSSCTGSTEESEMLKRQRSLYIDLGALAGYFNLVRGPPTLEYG

[4] = target: T1, Mitogen-activated protein kinase kinase kinase 8; test: Inhibition of COT in LPS-stimulated human PBMC assessed as reduction in ERK1/2 phosphorylation incubated for 60 mins followed by LPS stimulation for 12 mins by flow cytometric analysis
Method in brief: (§2)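 Primary human PBMCs were stimulated with LPS. Read-outs were pERK, TNFα release, or p65 phosphorylation, each reported as IC50.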

[5] = target: T1, Mitogen-activated protein kinase kinase kinase 8; test: Inhibition of COT in LPS-stimulated human PBMC assessed as reduction in TNFalpha release incubated for 1 hr followed by stimulation with LPS for 4 hrs by HTRF assay; method in brief: as §2
[6] = Octanol-water partition coefficient, log P of the compound by shake-flask method; assay type: physicochemical
[7] = target: T1, Mitogen-activated protein kinase kinase kinase 8; test: Inhibition of COT in LPS-stimulated human whole blood assessed as reduction in TNFalpha release incubated for 30 mins followed by stimulation with LPS for 3 hrs by HTRF assay; assay type: tissue-based
Method in brief: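 Human whole blood was stimulated with LPS, and TNFα release was measured as IC50.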

[8] = Equilibrium solubility of the compound at pH 6.8 after 16 hrs by mass spectrometric analysis; assay type: physicochemical; conditions: buffer
[9] = Equilibrium solubility of the compound at pH 4 after 16 hrs by mass spectrometric analysis; assay type: physicochemical; conditions: buffer
[10] = Protein binding in human plasma at 5 uM after 4 hrs by rapid equilibrium dialysis method; assay type: ADME, cell-free; conditions: read-out: PPB (converted)
[11] = Half life in wild type Sprague-Dawley rat liver microsomes at 5 uM preincubated for 3 mins followed by NADPH addition measured after 1 hr by HPLC/MS analysis; assay type: ADME
[12] = Clearance in wild type Sprague-Dawley rat at 1 mg/kg, iv or 3 mg/kg, po; assay type: ADME, organism-based; conditions: in vivo
Method in brief: (§3)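 Pharmacokinetics in male Sprague–Dawley rats, n = 3 per group, after i.v. and p.o. dosing. AUC and Cmax are reported dose-normalized.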

[13] = Clearance in beagle dog at 0.1 mg/kg, iv or 0.3 mg/kg, po fasted 12 hrs prior to compound administration via cassette dosing and fed 2 hrs post dose; assay type: ADME, organism-based, Canis lupus familiaris; conditions: in vivo
Method in brief: (§4)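 Pharmacokinetics in Beagle dogs, n = 3 per group, after i.v. and p.o. dosing. AUC and Cmax are reported dose-normalized.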

[14] = Terminal elimination half life in wild type Sprague-Dawley rat at 1 mg/kg, iv or 3 mg/kg, po; assay type: ADME, organism-based; conditions: in vivo, read-out: beta t1/2 (converted)
Method in brief: (§5)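 Male wild-type Sprague–Dawley rats, n = 3 per group, housed under Swiss animal-welfare conditions (12 h light/dark, 22−24 °C). Each group received separate i.v. and oral doses, with plasma profiles used for PK parameters.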

[15] = Terminal elimination half life in beagle dog at 0.1 mg/kg, iv or 0.3 mg/kg, po fasted 12 hrs prior to compound administration via cassette dosing and fed 2 hrs post dose; assay type: ADME, organism-based, Canis lupus familiaris; conditions: in vivo, read-out: beta t1/2 (converted)
Method in brief: (§6)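 Beagle dogs, n = 3 per group, dosed i.v. and orally. PK parameters were derived from blood/plasma profiles, with exposure values dose-normalized.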

[16] = Mean residence time in wild type Sprague-Dawley rat at 1 mg/kg, iv or 3 mg/kg, po; assay type: ADME, organism-based; conditions: in vivo; method in brief: as §3
[17] = Mean residence time in beagle dog at 0.1 mg/kg, iv or 0.3 mg/kg, po fasted 12 hrs prior to compound administration via cassette dosing and fed 2 hrs post dose; assay type: ADME, organism-based, Canis lupus familiaris; conditions: in vivo; method in brief: as §4
[18] = Dose normalized AUC in wild type Sprague-Dawley rat at 1 mg/kg, iv; assay type: ADME, organism-based; conditions: in vivo; method in brief: as §3
[19] = Dose normalized AUC in beagle dog at 0.1 mg/kg, iv fasted 12 hrs prior to compound administration via cassette dosing and fed 2 hrs post dose; assay type: ADME, organism-based, Canis lupus familiaris; conditions: in vivo; method in brief: as §4
[20] = Dose normalized AUC in wild type Sprague-Dawley rat at 3 mg/kg, po; assay type: ADME, organism-based; conditions: in vivo; method in brief: as §3
[21] = Dose normalized AUC in beagle dog at 0.3 mg/kg, po fasted 12 hrs prior to compound administration via cassette dosing and fed 2 hrs post dose; assay type: ADME, organism-based, Canis lupus familiaris; conditions: in vivo; method in brief: as §4
[22] = Dose normalized Cmax in wild type Sprague-Dawley rat at 1 mg/kg, iv or 3 mg/kg, po; assay type: ADME, organism-based; conditions: in vivo; method in brief: as §3
[23] = Dose normalized Cmax in beagle dog at 0.1 mg/kg, iv or 0.3 mg/kg, po fasted 12 hrs prior to compound administration via cassette dosing and fed 2 hrs post dose; assay type: ADME, organism-based, Canis lupus familiaris; conditions: in vivo; method in brief: as §4
[24] = Tmax in wild type Sprague-Dawley rat at 1 mg/kg, iv or 3 mg/kg, po; assay type: ADME, organism-based; conditions: in vivo; method in brief: as §5
[25] = Oral bioavailability in wild type Sprague-Dawley rat at 3 mg/kg; assay type: ADME, organism-based; conditions: in vivo; method in brief: as §5
[26] = Oral bioavailability in beagle dog at 0.3 mg/kg fasted 12 hrs prior to compound administration via cassette dosing and fed 2 hrs post dose; assay type: ADME, organism-based, Canis lupus familiaris; conditions: in vivo; method in brief: as §6
[27] = Antiinflammatory activity in human PBMC assessed as inhibition of uric acid induced-IL-1beta formation stimulated with MSU crystals after 3 hrs in presence of ATP; assay type: functional, cell-based
[28] = Metabolic stability in bile-duct cannulated Sprague-Dawley rat assessed as parent compound remaining in liver at 3 mg/kg, iv measured over 8 hrs post dose; assay type: ADME, organism-based; conditions: read-out: Stability
Method in brief: (§7)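 Bile-duct cannulated rats dosed in vivo. Parent and metabolites in each matrix were expressed as relative peak areas of the drug-related components detected, at the stated sampling time or collection period post dose.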

[29] = Metabolic stability in bile-duct cannulated Sprague-Dawley rat assessed as parent compound remaining in kidney at 3 mg/kg, iv measured over 8 hrs post dose; assay type: ADME, organism-based; conditions: read-out: Stability; method in brief: as §7
[30] = Half life in beagle dog liver microsomes at 5 uM preincubated for 3 mins followed by NADPH addition measured after 1 hr by HPLC/MS analysis; assay type: ADME, Canis lupus familiaris
Canis familiaris = test: Antiinflammatory activity in MSU-induced beagle dog acute synovitis model assessed as prevention of inflammation-driven lameness at 15 mg/kg, administered once a week 3 hrs post MSU injection measured after 6 hrs post last dose; assay type: functional, organism-based; conditions: Canis lupus familiaris
Method in brief: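 Lameness was induced in dogs by uric acid injection into the joint. Treatment was vehicle, test article at 5 or 15 mg/kg, or meloxicam 0.2 mg/kg. Vertical peak force of the affected limb was measured on a force plate while trotting. The read-out was the time after treatment for that force to recover to 60% of the value measured before lameness.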

[31] = AUC (0 to 10.5 hrs) in MSU-induced beagle dog acute synovitis model at 15 mg/kg; assay type: ADME, organism-based, Canis lupus familiaris; set-up: time < 10.5 hr, dose 15 mg/kg; conditions: in vivo
Method in brief: (§8)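 Dog uric acid-induced acute synovitis model. Groups were vehicle, the test article at 5 or 15 mg/kg, and meloxicam at 0.2 mg/kg as positive control. Exposure is reported as AUC over 0–10.5 h.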

[32] = AUC (0 to 10.5 hrs) in MSU-induced beagle dog acute synovitis model at 5 mg/kg; assay type: ADME, organism-based, Canis lupus familiaris; set-up: time < 10.5 hr, dose 5 mg/kg; conditions: in vivo; method in brief: as §8
[33] = Half life in beagle dog liver S9 fraction at 1 uM in absence of NADPH by HPLC/MS analysis
[34] = Half life in wild type Sprague-Dawley rat liver S9 fraction at 1 uM in absence of NADPH by HPLC/MS analysis
[35] = Equilibrium solubility of the compound at pH 1 after 16 hrs by mass spectrometric analysis; assay type: physicochemical; conditions: buffer, pH 1, 16 h

Drug metabolism [1]: Metabolite_Detected
Drug metabolism [2]: Metabolite_Notdetected
Structure (SMILES): O=C(c1ccc(OCCN2CCCCC2)cc1)c1c(-c2ccc(O)cc2)sc2cc(O)ccc12 [RALOXIFENE]

IC50 [3]: 6 nM
IC50 [4]: 60 nM
IC50 [5]: 60 nM
logP [6]: 3.3
IC50 [7]: 200 nM
solubility thermodynamic at 16 h [8]: 136 µM (≈ 70.3 µg/mL)
solubility thermodynamic at 16 h [9]: > 1000 µM
fraction unbound at 4 h, 5 µM [10]: 0.03
half-life at 5 µM [11]: 3 min
clearance [12]: 277 mL/min/kg
clearance [13]: 25 mL/min/kg
half-life [14]: 2.1 h
half-life [15]: 3.2 h
MRT [16]: 1.2 h
MRT [17]: 2.4 h
AUC/dose [18]: 119 nmol·h
AUC/dose [19]: 1570 nmol·h
AUC/dose [20]: 31 nmol·h
AUC/dose [21]: 957 nmol·h
Cmax/dose [22]: 12 nM
Cmax/dose [23]: 61 nM
Tmax [24]: 0.3 h
bioavailability [25]: 26%
bioavailability [26]: 61%
IC50 [27]: 200 nM
remaining at 8 h [28]: 28%
remaining at 8 h [29]: 22%
half-life at 5 µM [30]: 0.167 h
AUC [31]: 4575 nmol·h
AUC [32]: 2057 nmol·h
half-life at 1 µM [33]: > 2 h
half-life at 1 µM [34]: < 5 min
Structure (SMILES): CC(CN1CCOCC1)Nc1ccc2cc(-n3cnc4cnc5cnc(-c6ccncc6)cc5c43)ccc2n1 (racemic)
Activity (Canis familiaris): Active

IC50 [3]: 16 nM
IC50 [4]: 280 nM
IC50 [5]: 270 nM
logP [6]: 4.6
IC50 [7]: 2500 nM
solubility thermodynamic at 16 h [8]: < 4 µM
solubility thermodynamic at 16 h [9]: > 1000 µM
fraction unbound at 4 h, 5 µM [10]: < 0.01
solubility [35]: Soluble
Structure (SMILES): c1ccc(-c2cc3c(cn2)ncc2ncn(-c4ccc5nc(NCCN6CCOCC6)sc5c4)c23)cc1

From ChEMBL document CHEMBL3853320, “Discovery of Imidazoquinolines as a Novel Class of Potent, Selective, and in Vivo Efficacious Cancer Osaka Thyroid (COT) Kinase Inhibitors” (J Med Chem, 2016)
